≈ marks a conversion by molar mass, not a printed value.
Columns and labels:
Candida albicans [1] = test: Antifungal activity against fluconazole resistant Candida albicans 167-2 by CLSI protocol based broth microdilution method; assay type: functional
Outline: (§1)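 Broth microdilution per CLSI M27-A3 against clinical C. albicans isolates. Strains sub-cultured at least twice on Tryptone Soya Agar, 37 °C, 48 h. Compounds dissolved in DMSO at 2000 μg mL–1 stock. Fluconazole positive control, plus culture, media and vehicle controls. Run in duplicate; MIC in μg mL–1.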

Candida albicans [2] = test: Antifungal activity against fluconazole resistant Candida albicans A171 by CLSI protocol based broth microdilution method; assay type: functional; outline: as §1
Candida albicans [3] = test: Antifungal activity against fluconazole resistant Candida albicans 167-1 by CLSI protocol based broth microdilution method; assay type: functional; outline: as §1
Candida albicans [4] = test: Antifungal activity against fluconazole susceptible Candida albicans 002B1 by CLSI protocol based broth microdilution method; assay type: functional
Outline: (§2)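 Clinical isolates and control strain subcultured at least twice on TSA, 37 °C, 48 h. MICs by CLSI M27-A3 broth microdilution; compounds dissolved in DMSO to 2000 μg mL–1 stock. Fluconazole positive control, culture, media and DMSO vehicle controls in each run. Duplicate experiments; MIC in μg mL–1.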

Candida albicans [5] = test: Antifungal activity against fluconazole susceptible Candida albicans 003gr by CLSI protocol based broth microdilution method; assay type: functional; outline: as §2
Candida albicans [6] = test: Antifungal activity against fluconazole susceptible Candida albicans 004gr by CLSI protocol based broth microdilution method; assay type: functional; outline: as §2
Candida albicans [7] = test: Antifungal activity against fluconazole susceptible Candida albicans 004B1 by CLSI protocol based broth microdilution method; assay type: functional; outline: as §2
Candida albicans [8] = test: Antifungal activity against fluconazole susceptible Candida albicans 0079gr by CLSI protocol based broth microdilution method; assay type: functional; outline: as §2
Candida albicans [9] = test: Antifungal activity against fluconazole susceptible Candida albicans 0072gr by CLSI protocol based broth microdilution method; assay type: functional; outline: as §2
Candida albicans [10] = test: Antifungal activity against Candida albicans ATCC 90028 by CLSI protocol based broth microdilution method; assay type: functional; outline: as §2
Candida albicans [11] = test: Antifungal activity against fluconazole resistant Candida albicans A171 in presence of fluconazole by CLSI protocol based broth microdilution method; assay type: functional
Outline: (§3)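 Checkerboard-style combination with fluconazole at a 1 : 1 ratio, over concentrations 2–4 fold below each agent's MIC alone, by CLSI broth microdilution. Fractional inhibitory concentration index calculated and interpreted as synergy (<0.5), additive (0.5–1), indifferent or antagonistic.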

Candida albicans [12] = test: Antifungal activity against fluconazole resistant Candida albicans 167-1 in presence of fluconazole by CLSI protocol based broth microdilution method; assay type: functional; outline: as §3
Candida albicans [13] = test: Antifungal activity against fluconazole resistant Candida albicans 167-2 in presence of fluconazole by CLSI protocol based broth microdilution method; assay type: functional; outline: as §3
Candida albicans [14] = test: Antifungal activity against fluconazole susceptible Candida albicans 002B1 in presence of fluconazole by CLSI protocol based broth microdilution method; assay type: functional
Candida albicans [15] = test: Antifungal activity against fluconazole susceptible Candida albicans 003gr in presence of fluconazole by CLSI protocol based broth microdilution method; assay type: functional
Candida albicans [16] = test: Antifungal activity against fluconazole susceptible Candida albicans 004gr in presence of fluconazole by CLSI protocol based broth microdilution method; assay type: functional
Candida albicans [17] = test: Antifungal activity against fluconazole susceptible Candida albicans 004B1 in presence of fluconazole by CLSI protocol based broth microdilution method; assay type: functional
Candida albicans [18] = test: Antifungal activity against fluconazole susceptible Candida albicans 0079gr in presence of fluconazole by CLSI protocol based broth microdilution method; assay type: functional
Candida albicans [19] = test: Antifungal activity against fluconazole susceptible Candida albicans 0072gr in presence of fluconazole by CLSI protocol based broth microdilution method; assay type: functional
Candida albicans [20] = test: Antifungal activity against Candida albicans ATCC 90028 in presence of fluconazole by CLSI protocol based broth microdilution method; assay type: functional
Candida albicans [21] = test: Inhibition of ABC efflux pumps in fluconazole resistant Candida albicans A171 assessed as reduction in energy-dependent rhodamine 6G efflux in presence of 0.1 M glucose after 25 mins by fluorescence assay relative to control
Outline: (§4)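 Cells grown in TSB at 37 °C for 8 h, washed, resuspended in glucose-free PBS at 1 × 10^8 cells. De-energized 45 min with 5 mM deoxyglucose plus 5 mM dinitrophenol. […] Washed, sampled 5–25 min, then 0.1 M glucose added. Absorbance 527 nm, R6G from standard curve.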

Candida albicans [22] = test: Inhibition of ABC efflux pumps in fluconazole resistant Candida albicans 167-1 assessed as reduction in energy-dependent rhodamine 6G efflux in presence of 0.1 M glucose after 25 mins […] relative to control
Candida albicans [23] = test: Inhibition of ABC efflux pumps in fluconazole resistant Candida albicans 167-2 assessed as reduction in energy-dependent rhodamine 6G efflux in presence of 0.1 M glucose after 25 mins […] relative to control
Candida albicans [24] = test: Inhibition of ABC efflux pumps in fluconazole susceptible Candida albicans 002B1 assessed as reduction in energy-dependent rhodamine 6G efflux in presence of 0.1 M glucose after 25 mins […] relative to control
Candida albicans [25] = test: Inhibition of ABC efflux pumps in fluconazole susceptible Candida albicans 003gr assessed as reduction in energy-dependent rhodamine 6G efflux in presence of 0.1 M glucose after 25 mins […] relative to control
Candida albicans [26] = test: Inhibition of ABC efflux pumps in fluconazole susceptible Candida albicans 004gr assessed as reduction in energy-dependent rhodamine 6G efflux in presence of 0.1 M glucose after 25 mins by fluorescence assay relative to control; outline: as §4
Candida albicans [27] = test: Inhibition of ABC efflux pumps in fluconazole susceptible Candida albicans 004B1 assessed as reduction in energy-dependent rhodamine 6G efflux in presence of 0.1 M glucose after 25 mins by fluorescence assay relative to control; outline: as §4
Candida albicans [28] = test: Inhibition of ABC efflux pumps in fluconazole susceptible Candida albicans 0079gr assessed as reduction in energy-dependent rhodamine 6G efflux in presence of 0.1 M glucose after 25 mins by fluorescence assay relative to control; outline: as §4
Candida albicans [29] = test: Inhibition of ABC efflux pumps in fluconazole susceptible Candida albicans 0072gr assessed as reduction in energy-dependent rhodamine 6G efflux in presence of 0.1 M glucose after 25 mins […] relative to control
Candida albicans [30] = test: Inhibition of ergosterol biosynthesis in fluconazole resistant Candida albicans A171 at 0.5 to 1 times MIC relative to control; assay type: functional
Outline: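 Total sterols quantified by alcoholic KOH extraction in cells grown in 50 ml TSB with compounds at MIC and ½ MIC; untreated and 8 μg mL–1 fluconazole controls. Spectral scan; ergosterol content from A281.5 and A230 absorbances, dilution factor and pellet weight, correcting for 24(28) DHE.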

Candida albicans [31] = test: Inhibition of ergosterol biosynthesis in fluconazole susceptible Candida albicans ATCC 90028 at 0.5 to 1 times MIC relative to control; assay type: functional
Outline: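 ATCC90028 grown in 50 ml TSB with MIC and ½ MIC of compound; untreated and 8 μg mL–1 fluconazole controls. Sterols extracted by alcoholic KOH method and spectrophotometrically scanned; ergosterol % calculated from A281.5 and A230 (E values 290 and 518) with dilution factor, per pellet weight.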

Row | Structure (SMILES) | MIC (Candida albicans [1]) [mg/L] | MIC (Candida albicans [2]) [mg/L] | MIC (Candida albicans [3]) [mg/L] | MIC (Candida albicans [4]) [mg/L] | MIC (Candida albicans [5]) [mg/L] | MIC (Candida albicans [6]) [mg/L] | MIC (Candida albicans [7]) [mg/L] | MIC (Candida albicans [8]) [mg/L] | MIC (Candida albicans [9]) [mg/L] | MIC (Candida albicans [10]) [mg/L] | fractional inhibitory concentration index (FICI) (Candida albicans [11]) | fractional inhibitory concentration index (FICI) (Candida albicans [12]) | fractional inhibitory concentration index (FICI) (Candida albicans [13]) | fractional inhibitory concentration index (FICI) (Candida albicans [14]) | fractional inhibitory concentration index (FICI) (Candida albicans [15]) | fractional inhibitory concentration index (FICI) (Candida albicans [16]) | fractional inhibitory concentration index (FICI) (Candida albicans [17]) | fractional inhibitory concentration index (FICI) (Candida albicans [18]) | fractional inhibitory concentration index (FICI) (Candida albicans [19]) | fractional inhibitory concentration index (FICI) (Candida albicans [20]) | other results
1 | SC1=NC(c2ccccc2)=CC(c2ccccc2)N1 (stereo not drawn) | 8 to 16 (≈ 30 to 60.1 µM) | 8 to 16 (≈ 30 to 60.1 µM) | 8 to 16 (≈ 30 to 60.1 µM) | 0.5 to 4 (≈ 1.88 to 15 µM) | 0.5 to 4 (≈ 1.88 to 15 µM) | 0.5 to 4 (≈ 1.88 to 15 µM) | 0.5 to 4 (≈ 1.88 to 15 µM) | 0.5 to 4 (≈ 1.88 to 15 µM) | 0.5 to 4 (≈ 1.88 to 15 µM) | 0.5 to 4 (≈ 1.88 to 15 µM) | 0.254 - 0.27 | 0.254 - 0.27 | 0.254 - 0.27 | 0.37 - 1.13 | 0.37 - 1.13 | 0.37 - 1.13 | 0.37 - 1.13 | 0.37 - 1.13 | 0.37 - 1.13 | 0.37 - 1.13 | inhibition (Candida albicans [21]): < 20%; inhibition (Candida albicans [22]): < 20%; inhibition (Candida albicans [23]): < 20%; inhibition (Candida albicans [24]): < 20%; inhibition (Candida albicans [25]): < 20%; inhibition (Candida albicans [26]): < 20%; inhibition (Candida albicans [27]): < 20%; inhibition (Candida albicans [28]): < 20%; inhibition (Candida albicans [29]): < 20%; inhibition (INH) (Candida albicans [30]): 49 - 94%; inhibition (INH) (Candida albicans [31]): 66 - 99%
2 | c1ccc(C2=NOC(c3ccccc3)C2)cc1 (stereo not drawn) | 16 to 31 (≈ 71.7 to 139 µM) | 16 to 31 (≈ 71.7 to 139 µM) | 16 to 31 (≈ 71.7 to 139 µM) | 4 to 31 (≈ 17.9 to 139 µM) | 4 to 31 (≈ 17.9 to 139 µM) | 4 to 31 (≈ 17.9 to 139 µM) | 4 to 31 (≈ 17.9 to 139 µM) | 4 to 31 (≈ 17.9 to 139 µM) | 4 to 31 (≈ 17.9 to 139 µM) | 4 to 31 (≈ 17.9 to 139 µM) | 0.531 - 0.56 | 0.531 - 0.56 | 0.531 - 0.56 | 0.75 - 2 | 0.75 - 2 | 0.75 - 2 | 0.75 - 2 | 0.75 - 2 | 0.75 - 2 | 0.75 - 2 | inhibition (Candida albicans [21]): < 20%; inhibition (Candida albicans [22]): < 20%; inhibition (Candida albicans [23]): < 20%; inhibition (Candida albicans [24]): < 20%; inhibition (Candida albicans [25]): < 20%; inhibition (Candida albicans [26]): < 20%; inhibition (Candida albicans [27]): < 20%; inhibition (Candida albicans [28]): < 20%; inhibition (Candida albicans [29]): < 20%; inhibition (INH) (Candida albicans [30]): 49 - 94%; inhibition (INH) (Candida albicans [31]): 66 - 99%
3 | NC(=S)N1N=C(c2ccccc2)CC1c1ccccc1 (stereo not drawn) | 500 (≈ 1780 µM) | 500 (≈ 1780 µM) | 500 (≈ 1780 µM) | 125 to 500 (≈ 444 to 1780 µM) | 125 to 500 (≈ 444 to 1780 µM) | 125 to 500 (≈ 444 to 1780 µM) | 125 to 500 (≈ 444 to 1780 µM) | 125 to 500 (≈ 444 to 1780 µM) | 125 to 500 (≈ 444 to 1780 µM) | 125 to 500 (≈ 444 to 1780 µM) | 0.75 - 1.5 | 0.75 - 1.5 | 0.75 - 1.5 | 1.97 - 4.28 | 1.97 - 4.28 | 1.97 - 4.28 | 1.97 - 4.28 | 1.97 - 4.28 | 1.97 - 4.28 | 1.97 - 4.28 | inhibition (Candida albicans [21]): < 20%; inhibition (Candida albicans [22]): < 20%; inhibition (Candida albicans [23]): < 20%; inhibition (Candida albicans [24]): < 20%; inhibition (Candida albicans [25]): < 20%; inhibition (Candida albicans [26]): < 20%; inhibition (Candida albicans [27]): < 20%; inhibition (Candida albicans [28]): < 20%; inhibition (Candida albicans [29]): < 20%; inhibition (INH) (Candida albicans [30]): 49 - 94%; inhibition (INH) (Candida albicans [31]): 66 - 99%
